The test system of one assay is Diabrotica balteata. Kind of assay: Insecticidal activity against Diabrotica balteata infected in cabbage leaves assessed as mortality after 5 days by leaf-disc method. The assay is classed as functional.
Another assay relates to Sitobion avenae. Description: Insecticidal activity against second-instar larva of Sitobion avenae infected in cabbage leaves assessed as mortality after 5 days by leaf-disc method. In kind it is functional.
The subject of another assay is Caenorhabditis elegans. Kind of assay: Insecticidal activity against fourth-instar larva of Caenorhabditis elegans assessed as mortality after 5 days. In kind it is functional, organism-based.
The test system of the next assay is Plutella xylostella. Description: Insecticidal activity against Plutella xylostella infected in cabbage leaves assessed as mortality after 5 days by leaf-disc method. The assay is classed as functional, organism-based.
Another assay relates to P388. Kind of assay: Cytotoxicity against mouse P388 cells. The assay is classed as functional. The note with it: read-out: ED50 (the source's name).
For a further assay, the system named is SMMC-7721. Kind of assay: Cytotoxicity against human SMMC7721 cells after 72 hrs by MTT assay. The assay is classed as functional, cell-based. Summed up:
(§1)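 Human tumour cell panel (HL-60, Bel7402, HepG2, SMMC-7721) with doxorubicin as the positive control.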

In a further assay the test system is HepG2. Kind of assay: Cytotoxicity against human HepG2 cells after 72 hrs by MTT assay. In kind it is functional, cell-based. The method in brief: as §1
For orientation: Formazan colour is commonly taken as a measure of viable cells.

Calls of active or inactive are those of the source. The calls are words filed in the database; no cut-off is given here.

For the compound `CC(=O)O[C@H]1CC(=O)OC(C)(C)[C@@H]2C[C@@H](O)[C@]3(C)[C@H]([C@@H](O)[C@H](OC(=O)c4cccnc4)[C@@]4(C)[C@H](c5ccoc5)C[C@H]5O[C@@]534)[C@@]12C`, the result in the assay on Diabrotica balteata and with Sitobion avenae was Active.

With `CC(=O)O[C@H]1CC(=O)OC(C)(C)[C@@H]2C[C@@H](OC(C)=O)[C@]3(C)[C@H]([C@@H](O)[C@H](O)[C@@]4(C)[C@H](c5ccoc5)C[C@H]5O[C@@]534)[C@@]12C`, the result in the assay on Diabrotica balteata was Active.

As for `COC(=O)N(C(=O)N1CO[C@@]2(C(=O)OC)Cc3cc(Cl)ccc3C2=N1)c1ccc(OC(F)(F)F)cc1`, in the assay on Sitobion avenae, the outcome was Active.

Consider `CC1(C)OC(=O)C=C[C@]2(C)[C@H]3[C@@H](O)[C@H](O)[C@@]4(C)[C@H](c5ccoc5)C[C@@H](O)[C@]45O[C@H](C[C@@H]12)[C@]35C`, for which the result in the assay on Caenorhabditis elegans, in the assay on Diabrotica balteata, in the assay with Sitobion avenae and in the assay on Plutella xylostella was Active.

`CC(=O)O[C@@H]1C[C@H](O)[C@@]23CO[C@H](O)[C@]1(C)[C@@H]2C[C@@H](O)[C@]1(C)[C@@H]3C(=O)C[C@@]2(C)[C@H](c3ccoc3)C[C@H]3O[C@]312` [AMOORASTATIN]: the EC50 with P388 is less than 0.065 µg/mL.

In the case of `COc1cccc2c1C(=O)c1c(O)c3c(c(O)c1C2=O)C[C@@](O)(C(=O)CO)C[C@@H]3O[C@H]1C[C@H](N)[C@H](O)[C@H](C)O1`, the outcome in the assay with SMMC-7721 and in the assay with HepG2 was Active.

In the case of `CC1(C)OC(=O)C=C[C@]2(C)[C@H]3[C@@H](O)[C@H](O)[C@]4(C)[C@@H](C(=O)C[C@H]4c4ccoc4)[C@]3(C)[C@H](O)C[C@@H]12`, the result in the assay on Caenorhabditis elegans, with Diabrotica balteata, in the assay on Sitobion avenae and in the assay on Plutella xylostella was Active.

On to `CN1COCN(Cc2cnc(Cl)s2)/C1=N\[N+](=O)[O-]`, for which, in the assay on Sitobion avenae, the outcome was Active.

With `CCC(C)C(=O)OC1OC[C@@]23[C@H]4C(=O)[C@H](O)[C@@]5(C)[C@H](c6ccoc6)C[C@H]6O[C@]65[C@]4(C)[C@H](O)C[C@H]2[C@]1(C)[C@H](OC(C)=O)[C@H](O)[C@@H]3OC(C)=O` (some centres not stated) [APHANASTATIN], the EC50 in the assay with P388 is less than 0.065 µg/mL.

For the origin of these results see ChEMBL document CHEMBL2390822, “Bioactive terpenoids from the fruits of Aphanamixis grandifolia” (J Nat Prod, 2013).
